In brackets after ≈: the same amount, converted by molar mass. Activity calls are given as the source filed them. The calls are words filed in the database; no cut-off is given here.
Key:
Plasma [1] = assay: Total plasma concentration in C57Bl/6 mouse at 30 mg/kg, po; type: ADME, organism-based; details: in vivo
Mus musculus [2] = assay: Antipruriceptive activity in C57Bl/6 mouse assessed as reduction in number of histamine-induced scratching bouts at 30 to 300 mg/kg, po administered 4 hrs prior to histamine challenge measured over 15 mins; type: functional, organism-based
Rattus norvegicus = assay: Unbound clearance in rat at 0.5 mg/kg, iv; type: ADME, organism-based; details: in vivo
Outline: (§1)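 Male rats given a single 0.5 mg/kg iv dose in DMSO. Unbound clearance (CLu) is total clearance divided by fu, the unbound fraction in plasma.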

[3] = target: T1, Sodium channel protein type 9 subunit alpha (Homo sapiens, UniProt Q15858); assay: Inhibition of human Nav1.7 expressed in HEK293 cells assessed as reduction in peak inward current by ionworks quattro electrophysiology assay; type: cell-based
T1 sequence (Q15858 whole entry): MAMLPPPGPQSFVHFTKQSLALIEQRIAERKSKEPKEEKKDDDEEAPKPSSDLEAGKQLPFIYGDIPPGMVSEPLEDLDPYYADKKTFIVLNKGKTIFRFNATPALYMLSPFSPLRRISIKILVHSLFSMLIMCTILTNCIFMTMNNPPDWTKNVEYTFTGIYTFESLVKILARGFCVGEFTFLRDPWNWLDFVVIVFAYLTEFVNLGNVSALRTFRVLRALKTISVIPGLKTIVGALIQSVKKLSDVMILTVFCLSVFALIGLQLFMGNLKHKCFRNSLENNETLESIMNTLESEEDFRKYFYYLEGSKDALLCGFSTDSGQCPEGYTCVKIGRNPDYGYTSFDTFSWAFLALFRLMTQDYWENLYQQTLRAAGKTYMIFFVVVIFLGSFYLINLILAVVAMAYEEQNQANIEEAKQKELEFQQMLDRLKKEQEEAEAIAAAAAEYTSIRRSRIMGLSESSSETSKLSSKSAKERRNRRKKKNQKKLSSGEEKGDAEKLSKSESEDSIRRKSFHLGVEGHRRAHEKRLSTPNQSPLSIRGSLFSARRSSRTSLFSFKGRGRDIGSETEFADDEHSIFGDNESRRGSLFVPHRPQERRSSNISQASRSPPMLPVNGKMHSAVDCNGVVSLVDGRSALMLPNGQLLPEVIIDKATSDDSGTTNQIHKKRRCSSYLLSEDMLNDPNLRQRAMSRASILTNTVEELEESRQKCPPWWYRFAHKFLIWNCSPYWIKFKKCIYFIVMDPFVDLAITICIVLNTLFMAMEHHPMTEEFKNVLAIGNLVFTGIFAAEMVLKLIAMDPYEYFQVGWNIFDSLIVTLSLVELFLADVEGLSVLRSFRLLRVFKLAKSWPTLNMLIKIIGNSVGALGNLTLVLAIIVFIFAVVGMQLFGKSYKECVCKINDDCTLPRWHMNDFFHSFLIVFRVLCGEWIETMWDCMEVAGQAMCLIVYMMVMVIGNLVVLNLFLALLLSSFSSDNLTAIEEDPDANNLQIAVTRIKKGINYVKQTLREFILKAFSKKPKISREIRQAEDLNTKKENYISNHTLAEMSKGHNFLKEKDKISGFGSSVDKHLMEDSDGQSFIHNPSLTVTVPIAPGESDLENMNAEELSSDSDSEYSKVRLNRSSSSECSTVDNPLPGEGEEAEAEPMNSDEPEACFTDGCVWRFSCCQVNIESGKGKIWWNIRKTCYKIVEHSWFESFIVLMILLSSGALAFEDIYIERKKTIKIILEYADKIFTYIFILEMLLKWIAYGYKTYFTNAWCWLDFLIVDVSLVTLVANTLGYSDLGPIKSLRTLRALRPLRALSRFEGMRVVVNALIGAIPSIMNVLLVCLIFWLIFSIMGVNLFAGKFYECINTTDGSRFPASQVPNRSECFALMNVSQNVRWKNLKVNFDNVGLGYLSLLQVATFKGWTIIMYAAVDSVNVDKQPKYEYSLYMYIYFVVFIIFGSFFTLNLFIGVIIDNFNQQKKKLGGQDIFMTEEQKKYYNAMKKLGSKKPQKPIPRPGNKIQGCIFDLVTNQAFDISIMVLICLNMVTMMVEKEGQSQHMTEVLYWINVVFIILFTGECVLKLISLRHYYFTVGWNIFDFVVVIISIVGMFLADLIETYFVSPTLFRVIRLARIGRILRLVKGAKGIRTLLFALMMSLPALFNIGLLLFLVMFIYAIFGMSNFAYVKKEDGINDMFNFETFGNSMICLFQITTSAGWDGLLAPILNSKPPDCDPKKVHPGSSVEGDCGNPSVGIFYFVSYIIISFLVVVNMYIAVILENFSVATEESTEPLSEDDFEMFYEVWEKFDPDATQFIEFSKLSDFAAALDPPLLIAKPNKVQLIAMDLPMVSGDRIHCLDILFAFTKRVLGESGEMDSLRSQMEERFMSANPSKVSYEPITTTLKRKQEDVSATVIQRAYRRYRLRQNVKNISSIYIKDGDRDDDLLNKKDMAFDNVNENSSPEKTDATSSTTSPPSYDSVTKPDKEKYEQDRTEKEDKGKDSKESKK

[4] = target: Sodium channel protein type 5 subunit alpha (Homo sapiens, UniProt Q14524); assay: Inhibition of human Nav1.5 expressed in HEK293 cells assessed as reduction in peak inward current by ionworks quattro electrophysiology assay; type: cell-based
[5] = target: Sodium channel protein type 3 subunit alpha (Homo sapiens, UniProt Q9NY46); assay: Inhibition of human Nav1.3 expressed in CHO cells assessed as reduction in peak inward current by ionworks quattro electrophysiology assay; type: cell-based
[6] = target: Sodium channel protein type 4 subunit alpha (Homo sapiens, UniProt P35499); assay: Inhibition of human Nav1.4 expressed in HEK293 cells assessed as reduction in peak inward current by ionworks quattro electrophysiology assay; type: cell-based
Sodium channel protein type 4 subunit alpha, sequence (P35499 whole entry): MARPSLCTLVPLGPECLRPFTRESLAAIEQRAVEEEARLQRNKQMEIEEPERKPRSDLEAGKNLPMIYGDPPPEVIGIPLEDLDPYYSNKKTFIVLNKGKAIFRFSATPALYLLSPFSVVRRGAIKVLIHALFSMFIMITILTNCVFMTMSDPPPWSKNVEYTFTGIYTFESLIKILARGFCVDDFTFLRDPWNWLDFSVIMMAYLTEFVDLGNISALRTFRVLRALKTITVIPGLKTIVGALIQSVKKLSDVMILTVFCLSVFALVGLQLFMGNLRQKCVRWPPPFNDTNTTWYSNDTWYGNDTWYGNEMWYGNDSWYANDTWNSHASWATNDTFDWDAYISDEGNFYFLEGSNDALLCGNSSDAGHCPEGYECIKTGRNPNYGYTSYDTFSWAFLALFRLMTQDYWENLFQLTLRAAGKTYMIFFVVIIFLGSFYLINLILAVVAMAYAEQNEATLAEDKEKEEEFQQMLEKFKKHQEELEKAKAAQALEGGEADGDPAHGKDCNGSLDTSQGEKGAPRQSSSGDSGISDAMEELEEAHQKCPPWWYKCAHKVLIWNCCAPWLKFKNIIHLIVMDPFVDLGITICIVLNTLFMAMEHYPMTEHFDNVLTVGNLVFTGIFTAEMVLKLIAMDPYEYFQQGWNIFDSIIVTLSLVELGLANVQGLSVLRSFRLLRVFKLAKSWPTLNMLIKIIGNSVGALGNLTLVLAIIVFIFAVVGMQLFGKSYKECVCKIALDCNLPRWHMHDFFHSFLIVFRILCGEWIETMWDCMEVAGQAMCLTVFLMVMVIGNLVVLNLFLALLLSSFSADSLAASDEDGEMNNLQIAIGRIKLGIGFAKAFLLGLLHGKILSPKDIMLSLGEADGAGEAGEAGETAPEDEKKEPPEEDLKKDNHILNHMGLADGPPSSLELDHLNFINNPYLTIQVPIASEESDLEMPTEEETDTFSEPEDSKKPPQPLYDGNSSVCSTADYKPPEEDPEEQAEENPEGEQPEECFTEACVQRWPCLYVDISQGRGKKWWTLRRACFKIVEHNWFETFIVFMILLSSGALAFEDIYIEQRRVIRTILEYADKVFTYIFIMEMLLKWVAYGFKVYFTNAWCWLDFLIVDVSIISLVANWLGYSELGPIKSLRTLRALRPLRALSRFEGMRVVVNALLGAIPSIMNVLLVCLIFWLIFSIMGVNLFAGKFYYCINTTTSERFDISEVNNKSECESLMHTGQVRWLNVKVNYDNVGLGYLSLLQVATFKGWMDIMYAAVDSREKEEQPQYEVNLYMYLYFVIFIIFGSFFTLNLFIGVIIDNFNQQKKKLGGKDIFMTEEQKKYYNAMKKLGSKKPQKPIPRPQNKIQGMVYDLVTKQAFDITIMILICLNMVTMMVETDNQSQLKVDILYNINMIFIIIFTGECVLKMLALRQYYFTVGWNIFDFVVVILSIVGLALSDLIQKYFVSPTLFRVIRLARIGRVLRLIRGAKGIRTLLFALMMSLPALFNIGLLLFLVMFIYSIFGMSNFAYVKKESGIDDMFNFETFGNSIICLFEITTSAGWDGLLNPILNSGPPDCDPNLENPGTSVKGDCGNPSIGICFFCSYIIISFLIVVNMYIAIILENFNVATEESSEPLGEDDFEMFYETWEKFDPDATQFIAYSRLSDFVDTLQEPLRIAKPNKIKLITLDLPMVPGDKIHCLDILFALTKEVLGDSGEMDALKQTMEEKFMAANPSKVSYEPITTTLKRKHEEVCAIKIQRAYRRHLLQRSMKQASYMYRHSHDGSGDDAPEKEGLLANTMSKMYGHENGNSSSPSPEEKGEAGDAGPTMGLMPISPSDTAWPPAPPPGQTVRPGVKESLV

[7] = target: Sodium channel protein type 8 subunit alpha (Homo sapiens, UniProt Q9UQD0); assay: Inhibition of human Nav1.6 expressed in HEK293 cells assessed as reduction in peak inward current by ionworks quattro electrophysiology assay; type: cell-based
Canis familiaris = assay: Unbound clearance in dog at 0.25 mg/kg, iv; type: ADME, organism-based, Canis lupus familiaris; details: in vivo
Outline: (§2)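 Male dogs received a single 0.25 mg/kg iv dose in DMSO. Unbound clearance (CLu) is total clearance divided by fu, the unbound fraction in plasma.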

[8] = Intrinsic clearance in human liver microsomes at 1 uM after 1 to 40 mins in presence of NADPH by LC-MS/MS analysis; type: ADME, microsome; details: read-out: CLH
[9] = Total clearance in dog at 0.25 mg/kg, iv; type: ADME, organism-based, Canis lupus familiaris; details: in vivo; outline: as §2
[10] = Volume of distribution at steady state in rat at 0.5 mg/kg, iv; type: ADME, organism-based; details: in vivo, read-out: Vdss; outline: as §1
[11] = Volume of distribution at steady state in dog at 0.25 mg/kg, iv; type: ADME, organism-based, Canis lupus familiaris; details: in vivo, read-out: Vdss; outline: as §2
[12] = Half life in rat at 0.5 mg/kg, iv; type: ADME, organism-based; details: in vivo; outline: as §1
[13] = AUC in rat at 10 mg/kg, po; type: ADME, organism-based; details: in vivo
[14] = AUC in dog at 2 mg/kg, po; type: ADME, organism-based, Canis lupus familiaris; details: in vivo
[15] = Oral bioavailability in rat at 10 mg/kg; type: ADME, organism-based; details: in vivo
[16] = Oral bioavailability in dog at 2 mg/kg; type: ADME, organism-based, Canis lupus familiaris; details: in vivo
[17] = Unbound fraction in rat plasma at 5 uM by LC-MS/MS method; type: ADME, cell-free
[18] = Unbound fraction in dog plasma at 5 uM by LC-MS/MS method; type: ADME, cell-free, Canis lupus familiaris
[19] = Aqueous solubility of the compound in PBS after 48 hrs by shake flask method; type: physicochemical
Mus musculus [20] = assay: Toxicity in naive C57Bl/6 mouse assessed as effect on basic locomotor movement at 30 to 300 mg/kg, po measured after 4 hrs for 60 mins by open field test; type: organism-based; details: in vivo
[21] = Tmax in dog at 2 mg/kg, po; type: ADME, organism-based, Canis lupus familiaris; details: in vivo
Cytochrome P450 3A4 [22] = target: T2, Cytochrome P450 3A4 (Homo sapiens, UniProt P08684); assay: Inhibition of CYP3A4 (unknown origin); type: ADME
T2 sequence (P08684 whole entry): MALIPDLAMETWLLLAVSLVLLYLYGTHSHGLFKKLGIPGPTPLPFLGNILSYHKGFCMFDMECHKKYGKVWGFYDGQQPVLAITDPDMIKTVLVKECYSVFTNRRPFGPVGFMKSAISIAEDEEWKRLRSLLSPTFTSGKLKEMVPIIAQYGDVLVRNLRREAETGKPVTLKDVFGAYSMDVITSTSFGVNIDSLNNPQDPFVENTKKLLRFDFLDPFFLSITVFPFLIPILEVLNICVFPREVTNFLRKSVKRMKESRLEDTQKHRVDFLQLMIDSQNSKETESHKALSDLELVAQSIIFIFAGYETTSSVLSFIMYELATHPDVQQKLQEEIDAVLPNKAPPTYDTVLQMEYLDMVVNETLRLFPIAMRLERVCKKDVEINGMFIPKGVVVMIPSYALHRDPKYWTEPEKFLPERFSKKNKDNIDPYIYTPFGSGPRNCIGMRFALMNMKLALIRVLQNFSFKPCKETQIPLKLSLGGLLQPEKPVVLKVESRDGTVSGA

Cytochrome P450 2D6 = Cytochrome P450 2D6 (Homo sapiens, UniProt P10635); assay: Inhibition of CYP2D6 (unknown origin); type: ADME
Cytochrome P450 1A2 = target: T3, Cytochrome P450 1A2 (Homo sapiens, UniProt P05177); assay: Inhibition of CYP1A2 (unknown origin); type: ADME
T3 sequence (P05177 whole entry): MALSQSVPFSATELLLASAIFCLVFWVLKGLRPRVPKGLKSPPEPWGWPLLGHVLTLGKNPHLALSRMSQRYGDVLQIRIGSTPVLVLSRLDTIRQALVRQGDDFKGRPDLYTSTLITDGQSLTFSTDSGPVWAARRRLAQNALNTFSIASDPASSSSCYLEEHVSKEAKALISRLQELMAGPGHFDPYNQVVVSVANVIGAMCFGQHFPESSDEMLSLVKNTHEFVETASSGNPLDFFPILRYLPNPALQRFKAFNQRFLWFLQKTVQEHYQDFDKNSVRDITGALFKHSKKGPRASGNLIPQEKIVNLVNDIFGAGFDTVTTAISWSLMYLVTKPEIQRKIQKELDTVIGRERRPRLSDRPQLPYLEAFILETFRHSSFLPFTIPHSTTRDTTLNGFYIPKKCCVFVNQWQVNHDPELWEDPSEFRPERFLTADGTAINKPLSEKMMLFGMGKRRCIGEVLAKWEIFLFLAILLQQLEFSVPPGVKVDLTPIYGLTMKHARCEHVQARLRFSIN

Cytochrome P450 2C9 = Cytochrome P450 2C9 (Homo sapiens, UniProt P11712); assay: Inhibition of CYP2C9 (unknown origin); type: ADME
Cytochrome P450 2C9, sequence (P11712 whole entry): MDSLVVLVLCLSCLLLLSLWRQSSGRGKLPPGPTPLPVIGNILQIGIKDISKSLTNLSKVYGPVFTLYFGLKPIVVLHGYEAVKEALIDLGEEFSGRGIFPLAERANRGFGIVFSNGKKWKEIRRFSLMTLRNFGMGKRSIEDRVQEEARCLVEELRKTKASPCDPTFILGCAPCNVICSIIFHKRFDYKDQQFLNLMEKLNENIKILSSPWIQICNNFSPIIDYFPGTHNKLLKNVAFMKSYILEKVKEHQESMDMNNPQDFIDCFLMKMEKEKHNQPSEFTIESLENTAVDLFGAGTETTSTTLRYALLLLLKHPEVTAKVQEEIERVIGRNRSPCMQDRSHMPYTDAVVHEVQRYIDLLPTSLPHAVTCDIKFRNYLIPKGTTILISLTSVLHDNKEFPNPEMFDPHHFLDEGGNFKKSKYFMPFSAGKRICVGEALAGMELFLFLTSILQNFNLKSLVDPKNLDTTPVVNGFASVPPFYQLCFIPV

Plasma [23] = assay: Total plasma concentration in C57Bl/6 mouse at 100 mg/kg, po; type: ADME, organism-based; details: in vivo
Plasma [24] = assay: Total plasma concentration in C57Bl/6 mouse at 300 mg/kg, po; type: ADME, organism-based; details: in vivo
Plasma [25] = assay: Unbound plasma concentration in C57Bl/6 mouse at 30 mg/kg, po; type: ADME, organism-based; details: in vivo
Plasma [26] = assay: Unbound plasma concentration in C57Bl/6 mouse at 100 mg/kg, po; type: ADME, organism-based; details: in vivo
Plasma [27] = assay: Unbound plasma concentration in C57Bl/6 mouse at 300 mg/kg, po; type: ADME, organism-based; details: in vivo
[28] = target: T1, Sodium channel protein type 9 subunit alpha; assay: Inhibition of human Nav1.7 expressed in HEK293 cells incubated for 3 to 5 mins at -125 mV holding potential by electrophysiology assay; type: cell-based
[29] = target: Sodium channel protein type 9 subunit alpha (Mus musculus, UniProt Q62205); assay: Inhibition of mouse Nav1.7 expressed in HEK293 cells incubated for 3 to 5 mins at -125 mV holding potential by electrophysiology assay; type: cell-based
[30] = target: Sodium channel protein type 9 subunit alpha (Rattus norvegicus, UniProt O08562); assay: Inhibition of rat Nav1.7 expressed in HEK293T cells incubated for 3 to 5 mins at -125 mV holding potential by electrophysiology assay; type: cell-based
[31] = target: T1, Sodium channel protein type 9 subunit alpha; assay: Inhibition of human Nav1.7 at resting/closed state expressed in HEK293 cells at -140 mV holding potential by manual whole cell patch clamp electrophysiology assay; type: cell-based
[32] = Unbound fraction in mouse plasma at 5 uM by LC-MS/MS method; type: ADME, cell-free
[33] = Ratio of unbound plasma concentration in C57Bl/6 mouse at 300 mg/kg, po to IC50 for human Nav1.7 at -125 mV holding potential
Cytochrome P450 3A4 [34] = target: T2, Cytochrome P450 3A4; assay: Induction of CYP3A4 in human hepatocytes at 10 uM relative to rifampicin

Question: For `COc1cc(-c2cccc(C(F)(F)F)c2)c(F)cc1-c1nccc2cc(S(=O)(=O)Nc3ccon3)ccc12`, which concentration (Plasma [1]) is on record?
Answer: The concentration was 21.2 µM.

Question: What about the Activity (Mus musculus [2]) of the same molecule?
Answer: Its Activity is “Active”.

Question: What about the CL free (Rattus norvegicus) of the same molecule?
Answer: The CL free was 433 mL/min/kg.

Question: And the IC50 [3]?
Answer: The IC50 was 0.017 µM.

Question: What about the IC50 [4] of the same molecule?
Answer: Its IC50 is 12 µM.

Question: What about the IC50 [5] of the same molecule?
Answer: The IC50 was 6.9 µM.

Question: What about the IC50 [6] of the same molecule?
Answer: Its IC50 is 12 µM.

Question: And the IC50 [7]?
Answer: Its IC50 is 16 µM.

Question: What about the CL free (Canis familiaris) of the same molecule?
Answer: The CL free was 60 mL/min/kg.

Question: And the microsomal CLint at 1 µM [8]?
Answer: The microsomal CLint at 1 µM was under 14 µL/min/mg.

Question: What about the clearance [9] of the same molecule?
Answer: Its clearance is 0.383 mL/min/kg.

Question: What about the Vd [10] of the same molecule?
Answer: Its Vd is 2.1 L/kg.

Question: And the Vd [11]?
Answer: Its Vd is 0.56 L/kg.

Question: What about the half-life [12] of the same molecule?
Answer: The half-life was 6.2 h.

Question: And the AUC [13]?
Answer: The AUC was 44.2 µM·h.

Question: What about the AUC [14] of the same molecule?
Answer: Its AUC is 101 µM·h.

Question: What about the bioavailability [15] of the same molecule?
Answer: The bioavailability was 54%.

Question: What about the bioavailability [16] of the same molecule?
Answer: Its bioavailability is 63%.

Question: What about the fraction unbound at 5 µM [17] of the same molecule?
Answer: The fraction unbound at 5 µM was 0.0087.

Question: What about the fraction unbound at 5 µM [18] of the same molecule?
Answer: The fraction unbound at 5 µM was 0.0066.

Question: What about the solubility thermodynamic at 48 h [19] of the same molecule?
Answer: The solubility thermodynamic at 48 h was 432 µM (≈ 235 µg/mL).

Question: What about the Activity (Mus musculus [20]) of the same molecule?
Answer: Its Activity is “Non-Toxic”.

Question: What about the Tmax [21] of the same molecule?
Answer: The Tmax was 2 h.

Question: What about the IC50 (Cytochrome P450 3A4 [22]) of the same molecule?
Answer: Its IC50 is over 15 µM.

Question: What about the IC50 (Cytochrome P450 2D6) of the same molecule?
Answer: The IC50 was over 15 µM.

Question: What about the IC50 (Cytochrome P450 1A2) of the same molecule?
Answer: Its IC50 is over 15 µM.

Question: And the IC50 (Cytochrome P450 2C9)?
Answer: Its IC50 is 0.43 µM.

Question: What about the concentration (Plasma [23]) of the same molecule?
Answer: Its concentration is 106 µM.

Question: And the concentration (Plasma [24])?
Answer: Its concentration is 137 µM.

Question: What about the “Cp(f)” value (Plasma [25]) of the same molecule?
Answer: The value was 0.246 µM.

Question: And the “Cp(f)” value (Plasma [26])?
Answer: Its value is 1.23 µM.

Question: And the “Cp(f)” value (Plasma [27])?
Answer: Its value is 1.59 µM.

Question: And the IC50 [28]?
Answer: The IC50 was 0.036 µM.

Question: What about the IC50 [29] of the same molecule?
Answer: Its IC50 is 0.036 µM.

Question: What about the IC50 [30] of the same molecule?
Answer: Its IC50 is 4 µM.

Question: What about the IC50 [31] of the same molecule?
Answer: The IC50 was 4 µM.

Question: And the fraction unbound at 5 µM [32]?
Answer: The fraction unbound at 5 µM was 0.0116.

Question: What about the Ratio [33] of the same molecule?
Answer: The Ratio was 45.

Question: And the Activity (Cytochrome P450 3A4 [34])?
Answer: Its Activity is 7%.
